Measurements taken from ChEMBL document CHEMBL1124794, “Synthesis, chemistry, and antineoplastic activity of alpha-halopyridinium salts: potential pyridone prodrugs of acylated vinylogous carbinolamine tumor inhibitors” (J Med Chem, 1990).

Legend:
[1] = Hydrolysis were done at 25 degree C in 0.05 M phosphate buffer (pH 7.4); assay type: ADME
Outline: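 Model pyridinium salts were hydrolysed to pyridones at 25 °C in 0.05 M phosphate buffer, pH 7.4. Decay of the pyridinium UV absorption maximum was monitored over time, giving pseudo-first-order k_obs and half-life.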

[2] = Half life of the compound; assay type: ADME
[3] = test system: P388; experiment: In vivo activity against P388 Lymphocytic Leukemia in CD2F1 mice at the dose of 100 mg/kg, activity expressed as TDS; 4/4; assay type: functional, Mus musculus
Outline: (§1)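 CD2F1 mice were inoculated with ascitic fluid holding ca. 10^6 P388 cells. Drug was given daily from 24 h after inoculation, from solutions or suspensions made fresh each day, some as a saline suspension. TDS is survivors/initial animals on day 5. BWD is body weight on day 5 minus day 1. %T/C compares median survival of treated and control mice.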

[4] = test system: P388; experiment: In vivo body weight difference was determined in P388 Lymphocytic Leukemia in CD2F1 mice at the dose of 50 mg/kg; assay type: functional, Mus musculus
[5] = test system: P388; experiment: In vivo activity against P388 Lymphocytic Leukemia in CD2F1 mice at the dose of 25 mg/kg, activity expressed as TDS; 4/4; assay type: functional, Mus musculus; outline: as §1
[6] = test system: P388; experiment: In vivo activity against P388 Lymphocytic Leukemia in CD2F1 mice at the dose of 50 mg/kg, activity expressed as % T/C; assay type: functional, Mus musculus; outline: as §1
[7] = test system: P388; experiment: In vivo activity against P388 Lymphocytic Leukemia in CD2F1 mice at the dose of 200 mg/kg, activity expressed as TDS; 4/4; assay type: functional, Mus musculus; outline: as §1
[8] = test system: P388; experiment: In vivo body weight difference was determined in P388 Lymphocytic Leukemia in CD2F1 mice at the dose of 25 mg/kg; assay type: functional, Mus musculus
[9] = test system: P388; experiment: In vivo body weight difference was determined in P388 Lymphocytic Leukemia in CD2F1 mice at the dose of 200 mg/kg; assay type: functional, Mus musculus
[10] = test system: P388; experiment: In vivo activity against P388 Lymphocytic Leukemia in CD2F1 mice at the dose of 50 mg/kg, activity expressed as TDS; 4/4; assay type: functional, Mus musculus; outline: as §1
[11] = test system: P388; experiment: In vivo activity against P388 Lymphocytic Leukemia in CD2F1 mice at the dose of 100 mg/kg, activity expressed as % T/C; assay type: functional, Mus musculus; outline: as §1
[12] = test system: P388; experiment: In vivo body weight difference was determined in P388 Lymphocytic Leukemia in CD2F1 mice at the dose of 100 mg/kg; assay type: functional, Mus musculus
[13] = test system: P388; experiment: In vivo activity against P388 Lymphocytic Leukemia in CD2F1 mice at the dose of 200 mg/kg, activity expressed as % T/C; assay type: functional, Mus musculus; outline: as §1
[14] = test system: P388; experiment: In vivo activity against P388 Lymphocytic Leukemia in CD2F1 mice at the dose of 25 mg/kg, activity expressed as % T/C; assay type: functional, Mus musculus; outline: as §1
[15] = test system: P388; experiment: In vivo activity against P388 Lymphocytic Leukemia in CD2F1 mice at the dose of 12.5 mg/kg, activity expressed as body weight difference; assay type: functional, Mus musculus; outline: as §1
[16] = test system: P388; experiment: In vivo activity against P388 Lymphocytic Leukemia in CD2F1 mice at the dose of 12.5 mg/kg, activity expressed as KE; assay type: functional, Mus musculus
[17] = test system: P388; experiment: In vivo activity against P388 Lymphocytic Leukemia in CD2F1 mice at the dose of 50 mg/kg, activity expressed as KE; assay type: functional, Mus musculus
[18] = test system: P388; experiment: In vivo activity against P388 Lymphocytic Leukemia in CD2F1 mice at the dose of 12.5 mg/kg, activity expressed as TDS; 6/6; assay type: functional, Mus musculus; outline: as §1
[19] = test system: P388; experiment: In vivo activity against P388 Lymphocytic Leukemia in CD2F1 mice at the dose of 50 mg/kg, activity expressed as body weight difference; assay type: functional, Mus musculus; outline: as §1
[20] = test system: P388; experiment: In vivo activity against P388 Lymphocytic Leukemia in CD2F1 mice at the dose of 100 mg/kg, activity expressed as TDS; assay type: functional, Mus musculus; outline: as §1
[21] = test system: P388; experiment: In vivo activity against P388 Lymphocytic Leukemia in CD2F1 mice at the dose of 25 mg/kg, activity expressed as TDS; 6/6; assay type: functional, Mus musculus; outline: as §1
[22] = test system: P388; experiment: In vivo activity against P388 Lymphocytic Leukemia in CD2F1 mice at the dose of 100 mg/kg, activity expressed as body weight difference; assay type: functional, Mus musculus; outline: as §1
[23] = test system: P388; experiment: In vivo activity against P388 Lymphocytic Leukemia in CD2F1 mice at the dose of 12.5 mg/kg, activity expressed as % T/C; assay type: functional, Mus musculus; outline: as §1
[24] = test system: P388; experiment: In vivo activity against P388 Lymphocytic Leukemia in CD2F1 mice at the dose of 25 mg/kg, activity expressed as KE; assay type: functional, Mus musculus
[25] = test system: P388; experiment: In vivo activity against P388 Lymphocytic Leukemia in CD2F1 mice at the dose of 50 mg/kg, activity expressed as TDS; 6/6; assay type: functional, Mus musculus; outline: as §1
[26] = test system: P388; experiment: In vivo activity against P388 Lymphocytic Leukemia in CD2F1 mice at the dose of 200 mg/kg, activity expressed as TDS; 0/6; assay type: functional, Mus musculus; outline: as §1
[27] = test system: P388; experiment: In vivo activity against P388 Lymphocytic Leukemia in CD2F1 mice at the dose of 25 mg/kg, activity expressed as body weight difference; assay type: functional, Mus musculus; outline: as §1
[28] = test system: P388; experiment: In vivo activity against P388 Lymphocytic Leukemia in CD2F1 mice at the dose of 100 mg/kg, activity expressed as KE; assay type: functional, Mus musculus
[29] = test system: P388; experiment: In vivo activity against P388 Lymphocytic Leukemia in CD2F1 mice at the dose of 50 mg/kg, activity expressed as TDS; 0/4; assay type: functional, Mus musculus; outline: as §1
[30] = test system: P388; experiment: In vivo activity against P388 Lymphocytic Leukemia in CD2F1 mice at the dose of 12.5 mg/kg, activity expressed as TDS; 4/4; assay type: functional, Mus musculus; outline: as §1
[31] = test system: P388; experiment: In vivo activity against P388 Lymphocytic Leukemia in CD2F1 mice at the dose of 6.2 mg/kg, activity expressed as % T/C; assay type: functional, Mus musculus; outline: as §1
[32] = test system: P388; experiment: In vivo activity against P388 Lymphocytic Leukemia in CD2F1 mice at the dose of 6.2 mg/kg, activity expressed as TDS; 4/4; assay type: functional, Mus musculus; outline: as §1
[33] = test system: P388; experiment: In vivo activity against P388 Lymphocytic Leukemia in CD2F1 mice at the dose of 6.2 mg/kg, activity expressed as body weight difference; assay type: functional, Mus musculus; outline: as §1

SMILES: CCOC(=O)c1cc(Cl)[n+](C)c(Cl)c1.CS(=O)(=O)[O-]
- K obs [1]: 6.84 h⁻¹
- half-life [2]: 2.1 h

SMILES: Cc1cc(Cl)c(Cl)[n+](C)c1.O=S(=O)([O-])C(F)(F)F
- K obs [1]: 0.055 h⁻¹
- half-life [2]: 12.6 h

SMILES: CCOC(=O)c1cc[n+](C)c(Br)c1.O=S(=O)([O-])C(F)(F)F
- K obs [1]: 0.012 h⁻¹
- half-life [2]: 57.7 h

SMILES: CC(C)NC(=O)OCc1c(COC(=O)NC(C)C)c(-c2cc(Br)c(Cl)[n+](C)c2)n2c1CCC2.[I-]
- TDS [3]: 4
- BWD [4]: -0.4 g
- TDS [5]: 4
- T/C [6]: 118%
- TDS [7]: 4
- BWD [8]: -0.6 g
- BWD [9]: -0.7 g
- TDS [10]: 4
- T/C [11]: 122%
- BWD [12]: -1 g
- T/C [13]: 105%
- T/C [14]: 124%

SMILES: CC(C)NC(=O)OCc1c(COC(=O)NC(C)C)c(-c2cc[n+](C)c(Cl)c2)n2c1CCC2.[I-]
- BWD [15]: -0.1 g
- KE [16]: -1.56
- KE [17]: -1.44
- TDS [18]: 6
- T/C [6]: 112%
- BWD [19]: -0.5 g
- TDS [20]: 6
- TDS [21]: 6
- BWD [22]: -0.8 g
- T/C [23]: 103%
- KE [24]: -1.56
- TDS [25]: 6
- TDS [26]: 0
- T/C [11]: 121%
- BWD [27]: 0.4 g
- T/C [14]: 103%
- KE [28]: -1.07

SMILES: CC(C)NC(=O)OCc1c(COC(=O)NC(C)C)c(-c2ccc(Cl)[n+](C)c2)n2c1CCC2.[I-]
- TDS [29]: 0
- TDS [5]: 4
- BWD [15]: 0.1 g
- TDS [30]: 4
- T/C [31]: 98%
- T/C [23]: 102%
- TDS [32]: 4
- BWD [33]: -0.4 g
- BWD [27]: -1.1 g
- T/C [14]: 109%
